# Results gathered from unrelated publications.
# Compare with care: the assays were run in different laboratories.
# BCHE: Cholinesterase (BCHE, Homo sapiens, UniProt P06276)
# Oprk1: Kappa-type opioid receptor (Oprk1, Mus musculus, UniProt P33534)
SMILES,target,assay,quantity,value
Cn1cc2cc(C(F)(F)c3nnc4ccc(-c5cnn(C6CC6)c5)nn34)c(F)cc2n1,"Fibroblast growth factor receptor 4 (FGFR4, Homo sapiens, UniProt P22455)","enzyme activity, inhibitor, ADP detection",IC50,> 1000 nM
C=CCOc1ccc(C(=O)/C=C/c2cccc(F)c2)c(OS(C)(=O)=O)c1I,BCHE,"enzyme activity, inhibitor",IC50,19200 nM
CC(=O)N[C@H]1[C@@H](O[C@@H]2O[C@H](C[C@@H](O)[C@H]3O[C@@H](n4ccc(=O)[nH]c4=O)[C@H](O)[C@@H]3O)[C@H](O)[C@H](O)[C@H]2NC(=O)/C=C/CCCCCCCCCC(C)C)O[C@H](CO)[C@@H](O)[C@@H]1O,"UDP-N-acetylglucosamine--dolichyl-phosphate N-acetylglucosaminephosphotransferase (Homo sapiens, UniProt Q9H3H5)","enzyme activity, inhibitor",IC50,1530 nM
CC(C)c1cc2c(c(O)c1O)[C@@]13CCCC(C)(C)[C@@H]1[C@@H](O)[C@@H]2OC3=O,BCHE,"enzyme activity, inhibitor",IC50,1.41 nM
COc1cc(/C=C/C(=O)O)ccc1OCc1cn(CC(=O)Nc2ccc(Cl)cc2Cl)nn1,BCHE,"enzyme activity, inhibitor, Ellman",IC50,12000 nM
CC(C)[C@@H](CN1CCc2ccccc2C1)NC(=O)Cc1c[nH]c2ccccc12,Oprk1,"ligand displacement, radioligand",Ki,2750 nM
C=CCOc1ccc(C(=O)/C=C/c2cccc(F)c2)c(OS(=O)(=O)c2ccc(OC)cc2)c1I,BCHE,"enzyme activity, inhibitor",IC50,14500 nM
COc1c2c(cc3c1-c1c(cc4c(c1OC)OCO4)C[C@H](C)[C@H](C)C3)OCO2,"Cocaine esterase (CES2, Homo sapiens, UniProt O00748)","enzyme activity, inhibitor, fluorescence",IC50,1340 nM
CC(C)[C@@H](CN1CCc2ccccc2C1)NC(=O)c1cccc(-c2cccc(O)c2)c1,Oprk1,"ligand displacement, radioligand",Ki,810 nM
C=CCOc1ccc(C(=O)/C=C/c2ccc(OC)cc2)c(O)c1I,BCHE,"enzyme activity, inhibitor",IC50,22400 nM
CC(C)c1cc2c(c(O)c1O)[C@@]13CCCC(C)(C)[C@@H]1[C@H](OC3=O)[C@H]2O,BCHE,"enzyme activity, inhibitor",IC50,0.75 nM
C=CCc1ccc(O)c(-c2cc(CC=C)ccc2O)c1,BCHE,"enzyme activity, inhibitor, Ellman",IC50,> 100000 nM
CC(C)c1cc2c(c(O)c1O)[C@@]1(C(=O)O)CCCC(C)(C)[C@@H]1CC2,BCHE,"enzyme activity, inhibitor, absorbance",Ki,0.49 nM
C=CCOc1ccc(C(=O)/C=C/c2ccc(OC)cc2)c(OS(=O)(=O)c2ccccc2[N+](=O)[O-])c1I,BCHE,"enzyme activity, inhibitor",IC50,14200 nM
CC(C)c1cc2c(c(O)c1O)[C@@]13CCCC(C)(C)[C@@H]1C[C@@H]2OC3=O,BCHE,"enzyme activity, inhibitor",IC50,0.95 nM
CCOC(=O)c1ccc(OC(=O)CCCCCN=C(N)N)cc1,"Plasma kallikrein (KLKB1, Homo sapiens, UniProt P03952)","enzyme activity, inhibitor",IC50,86.4 nM
